From publication PMC11847389 (BMC Chemistry, 2025)

Legend:
[1] = in vitro, independent of concentration; ref package insert of JAYPIRCA; cited from earlier work
[2] = ref package insert of JAYPIRCA, cited from earlier work
mutant BTK C481S = settings: cited from earlier work
[3] = Pharmacokinetic study of pirtobrutinib in rats; assay type: in vivo, Sprague–Dawley rats
In short: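 Six male Sprague–Dawley rats (8 weeks, 230 g ± 10 g), fasted 12 h, got a single intragastric 10 mg·kg-1 suspension in 0.5% CMC-Na. Ophthalmic-vein blood (200 µL, EDTA-K2) was drawn pre-dose and at 0.25–48 h; plasma was frozen at -80 °C. Plasma underwent cold-methanol protein precipitation with IS, then C18 UHPLC-MS/MS (0.5–500 ng/mL calibration). Parameters came from non-compartmental analysis.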

[4] = Stability of pirtobrutinib in rat plasma under different storage conditions; assay type: in vitro ADME; settings: for Stability RE %: n = 6
In short: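 Blank rat plasma was spiked 1:10 with working solution to make QCs of 1, 25 and 400 ng/mL, six replicates each. These were held at room temperature 4 h, in the autosampler at 4 °C 24 h, through three freeze-thaw cycles, or at -80 °C 30 days. Samples then underwent cold-methanol protein precipitation with IS and UHPLC-MS/MS; RSD% and RE% were reported.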

mutant BTK C481R = settings: cited from earlier work
mutant BTK C481T = settings: cited from earlier work
[5] = system: patients with covalent BTKi-pretreated CLL; settings: cited from earlier work
[6] = cited from earlier work
CLL/SLL patients = settings: 323 patients; cited from earlier work
[7] = system: CYP3A4, UGT1A8 and UGT1A9; settings: ref package insert of JAYPIRCA; cited from earlier work
[8] = male, Sprague-Dawley, rat, plasma, po, 10 mg/kg

COc1ccc(F)cc1C(=O)NCc1ccc(-c2nn([C@@H](C)C(F)(F)F)c(N)c2C(N)=O)cc1 [Pirtobrutinib]
human protein binding [1]: 96% | mean apparent clearance ([2]; (37.2%) printed as spread): 2.05 L/h | median time to reach peak plasma concentration (tmax) ([2]; range 0.833 to 4.15 h): approximately 2 h | effective half-life [2]: approximately 19 h | absolute bioavailability ([2]; single oral 200 mg dose, range 75.9–90.9%): 85.5% | inhibition of autophosphorylation of Y223 (mutant BTK C481S): can inhibit | plasma concentration at last sampling timepoint ([3]; 48 h after intragastric 10 mg·kg−1, LLOQ 0.5 ng/ml): below the LLOQ | concentration at 0.25 h ([3]; male, Sprague-Dawley, rat, plasma, oral, 10 mg·kg−1): 140 ng/mL | AUC(0-inf) [3, 8]: 2350 ± 582 ng·h/mL | AUC(0-t) [3, 8]: 2340 ± 578 ng·h/mL | Cmax [3, 8]: 344 ± 56.6 ng/mL | MRT inf [3, 8]: 5.15 ± 0.94 h | MRT last [3, 8]: 5.05 ± 0.923 h | Tmax [3, 8]: 1.08 ± 0.736 h | half-life [3, 8]: 2.95 ± 0.121 h | Stability RE % ([4]; 1.0 ng/mL, autosampler 4 ℃, 24 h after preparation): -6.9% | Stability RE % ([4]; 25 ng/mL, autosampler 4 ℃, 24 h after preparation): -9.4% | Stability RE % ([4]; 400 ng/mL, autosampler 4 ℃, 24 h after preparation): -11.7% | Stability RE% value, three QC samples ([4]; all four storage conditions, absolute (±) value): < 11.7% | Stability RE % ([4]; rat plasma, 1.0 ng/mL, -80 ℃, 30 days): -1.8% | Stability RE % ([4]; rat plasma, 1.0 ng/mL, room temperature, 4 h): 0% | Stability RE % ([4]; rat plasma, 1.0 ng/mL, three freeze-thaw): -3.7% | Stability RE % ([4]; rat plasma, 25 ng/mL, -80 ℃, 30 days): 9.4% | Stability RE % ([4]; rat plasma, 25 ng/mL, room temperature, 4 h): 1.7% | Stability RE % ([4]; rat plasma, 400 ng/mL, three freeze-thaw): 6.0% | Stability in plasma ([4]; several storage and handling conditions): stable | inhibition of autophosphorylation of Y223 (mutant BTK C481R): can inhibit | inhibition of autophosphorylation of Y223 (mutant BTK C481T): can inhibit | ORR versus venetoclax monotherapy [5]: significantly higher | permeability in vitro [6]: high | dose-limiting toxicities (CLL/SLL patients): no dose-limiting toxicities | patients discontinuing medication due to treatment-related AEs (CLL/SLL patients): 1% | metabolism in vitro [7]: primarily metabolized by CYP3A4 and direct glucuronidation by UGT1A8 and UGT1A9
